Reference: ChEMBL document CHEMBL2202989, “New adamantane phenylalkylamines with σ-receptor binding affinity and anticancer activity, associated with putative antagonism of neuropathic pain” (J Med Chem, 2012)

Test system: SK-HEP1
Assay: Growth inhibition of human SKHEP1 cells after 48 hrs by SRB assay
Format: functional
Conditions: SK-HEP1, 48 h
Outline: (§1)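 Cells grown in RPMI 1640 with 5% heat-inactivated FCS, 2 mM L-glutamine and antibiotics, 37 °C, 5% CO2. Seeded at 3500–30000 cells/well and left 24 h before dosing. DMSO solutions added at 10-fold dilutions from 100 to 0.01 μM for 48 h. Cells TCA-fixed and SRB-stained, absorbance read at 540 nm; GI50 derived against the time-zero plate.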

SMILES | GI50 [µM] | TGI [µM]
c1ccc(C(c2ccc(CCCN3CCCCC3)cc2)C23CC4CC(CC(C4)C2)C3)cc1 (centres undefined) | 3.25 | 5.97

Same assay, conditions: SK-HEP1, 48 h, read-out: LC50 (the source's name)

SMILES | CC50 [µM]
c1ccc(C(c2ccc(CCCN3CCCCC3)cc2)C23CC4CC(CC(C4)C2)C3)cc1 (centres undefined) | 0.00868

Test system: PC-3
Assay: Growth inhibition of human PC3 cells after 48 hrs by SRB assay
Format: functional
Conditions: PC-3, 48 h
Outline: as §1

SMILES | GI50 [µM] | TGI [µM]
c1ccc(C(c2ccc(CCCN3CCCCC3)cc2)C23CC4CC(CC(C4)C2)C3)cc1 (centres undefined) | 3.92 | 7.32

Same assay, conditions: PC-3, 48 h, read-out: LC50 (the source's name)

SMILES | CC50 [µM]
c1ccc(C(c2ccc(CCCN3CCCCC3)cc2)C23CC4CC(CC(C4)C2)C3)cc1 (centres undefined) | 0.0107

Test system: HCT-15
Assay: Growth inhibition of human HCT15 cells after 48 hrs by SRB assay
Format: functional
Conditions: HCT-15, 48 h
Outline: as §1

SMILES | GI50 [µM] | TGI [µM]
c1ccc(C(c2ccc(CCCN3CCCCC3)cc2)C23CC4CC(CC(C4)C2)C3)cc1 (centres undefined) | 3.89 | 6.78

Same assay, conditions: HCT-15, 48 h, read-out: LC50 (the source's name)

SMILES | CC50 [µM]
c1ccc(C(c2ccc(CCCN3CCCCC3)cc2)C23CC4CC(CC(C4)C2)C3)cc1 (centres undefined) | 0.00968

Target: not listed separately
Assay: Displacement of [3H]batrachotoxin benzoate from Na+ channel after 60 mins by liquid scintillation counting
Conditions: not given
Outline: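 Na+ channel site 2 binding: vesicle preparation (150−500 μg protein) incubated 60 min with 20−25 nM [3H]BTX-B and 50 μg Leiurius quinquestriatus venom. Buffer was 130 mM choline chloride, 50 mM HEPES/Tris pH 7.4, glucose, MgSO4, KCl, BSA. Filtered on GF/C with cold washes; scintillation counting. Nonspecific binding defined with 250 μM veratridine.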

SMILES | IC50 [µM]
c1ccc(C(c2ccc(CCCN3CCCCC3)cc2)C23CC4CC(CC(C4)C2)C3)cc1 (centres undefined) | > 0.1

Test system: MCF7
Assay: Growth inhibition of human MCF7 cells after 48 hrs by SRB assay
Format: functional
Conditions: MCF7, 48 h
Outline: as §1

SMILES | GI50 [µM] | TGI [µM]
c1ccc(C(c2ccc(CCCN3CCCCC3)cc2)C23CC4CC(CC(C4)C2)C3)cc1 (centres undefined) | 2.41 | 6.07

Same assay, conditions: MCF7, 48 h, read-out: LC50 (the source's name)

SMILES | CC50 [µM]
c1ccc(C(c2ccc(CCCN3CCCCC3)cc2)C23CC4CC(CC(C4)C2)C3)cc1 (centres undefined) | 0.00963

Test system: NHDF
Assay: (§2) Growth inhibition of human NHDF cells after 48 hrs by SRB assay
Format: cell-based
Conditions: nhdf, 48 h
Outline: as §1

SMILES | LC50 [µM] | TGI [µM]
c1ccc(C(c2ccc(CCCN3CCCCC3)cc2)C23CC4CC(CC(C4)C2)C3)cc1 (centres undefined) | 9.47 | 6.15

Test system: not listed separately
Assay: as §2
Format: cell-based
Conditions: NHDF cells
Outline: as §1

SMILES | GI50 at 48 h [µM]
c1ccc(C(c2ccc(CCCN3CCCCC3)cc2)C23CC4CC(CC(C4)C2)C3)cc1 (centres undefined) | 2.83

Test system: BXPC-3
Assay: Growth inhibition of human BxPC3 cells after 48 hrs by SRB assay
Format: functional
Conditions: BXPC-3, 48 h
Outline: as §1

SMILES | GI50 [µM] | LC50 [µM] | TGI [µM]
c1ccc(C(c2ccc(CCCN3CCCCC3)cc2)C23CC4CC(CC(C4)C2)C3)cc1 (centres undefined) | 3.78 | 0.00917 | 6.47

Target: Sigma non-opioid intracellular receptor 1 (Homo sapiens, UniProt Q99720)
Sequence (Q99720 whole entry): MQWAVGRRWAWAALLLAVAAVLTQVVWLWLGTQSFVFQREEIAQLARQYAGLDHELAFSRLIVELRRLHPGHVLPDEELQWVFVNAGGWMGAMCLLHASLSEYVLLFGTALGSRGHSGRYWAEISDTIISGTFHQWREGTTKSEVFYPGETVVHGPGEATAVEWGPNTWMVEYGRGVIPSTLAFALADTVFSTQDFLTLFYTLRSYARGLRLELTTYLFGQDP
Assay: Displacement of [3H]-(+)-pentazocine from sigma 1 receptor in human Jurkat cell membrane
Format: cell membranes
Conditions: not given
Outline: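 Jurkat cell membranes incubated with 8 nM [3H](+)-pentazocine and a range of test concentrations for 2 h at 22 °C in Tris-HCl buffer, pH 7.4. Nonspecific binding defined with 10 μM haloperidol. Run in triplicate.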

SMILES | IC50 [µM]
c1ccc(C(c2ccc(CCCN3CCCCC3)cc2)C23CC4CC(CC(C4)C2)C3)cc1 (centres undefined) | 0.0123

Test system: U-251
Assay: Growth inhibition of human U251 cells after 48 hrs by SRB assay
Format: functional
Conditions: U-251, 48 h
Outline: as §1

SMILES | GI50 [µM] | TGI [µM]
c1ccc(C(c2ccc(CCCN3CCCCC3)cc2)C23CC4CC(CC(C4)C2)C3)cc1 (centres undefined) | 4.61 | 7.19

Same assay, conditions: U-251, 48 h, read-out: LC50 (the source's name)

SMILES | CC50 [µM]
c1ccc(C(c2ccc(CCCN3CCCCC3)cc2)C23CC4CC(CC(C4)C2)C3)cc1 (centres undefined) | 0.00977

Target: not listed separately
Assay: Displacement of [3H]1,3-di-otolylguanidine from sigma 2 receptor in rat cerebral cortex membranes
Format: cell membranes, Membrane
Conditions: not given
Outline: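 Rat cerebral cortex membranes incubated with 5 nM [3H]DTG plus 300 nM (+)-pentazocine to mask σ1 sites, together with a range of test concentrations, 2 h at 22 °C in Tris-HCl, pH 7.4. Nonspecific binding defined with 10 μM haloperidol.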

SMILES | IC50 [µM]
c1ccc(C(c2ccc(CCCN3CCCCC3)cc2)C23CC4CC(CC(C4)C2)C3)cc1 (centres undefined) | 0.013

Test system: not listed separately
Assay: Growth inhibition of human MSC cells after 48 hrs by SRB assay
Format: cell-based
Conditions: not given
Outline: as §1

SMILES | TGI [µM]
c1ccc(C(c2ccc(CCCN3CCCCC3)cc2)C23CC4CC(CC(C4)C2)C3)cc1 (centres undefined) | 1.93

Test system: HCT-116
Assay: Growth inhibition of human HCT116 cells after 48 hrs by SRB assay
Format: functional
Conditions: HCT-116, 48 h
Outline: as §1

SMILES | GI50 [µM] | TGI [µM]
c1ccc(C(c2ccc(CCCN3CCCCC3)cc2)C23CC4CC(CC(C4)C2)C3)cc1 (centres undefined) | 3.37 | 5.99

Same assay, conditions: HCT-116, 48 h, read-out: LC50 (the source's name)

SMILES | CC50 [µM]
c1ccc(C(c2ccc(CCCN3CCCCC3)cc2)C23CC4CC(CC(C4)C2)C3)cc1 (centres undefined) | 0.00861

Test system: HUVEC
Assay: (§3) Growth inhibition of human HUVEC cells after 48 hrs by SRB assay
Format: cell-based
Conditions: huvec, 48 h
Outline: as §1

SMILES | LC50 [µM] | TGI [µM]
c1ccc(C(c2ccc(CCCN3CCCCC3)cc2)C23CC4CC(CC(C4)C2)C3)cc1 (centres undefined) | 9.18 | 6.23

Test system: not listed separately
Assay: as §3
Format: cell-based
Conditions: HUVEC cells
Outline: as §1

SMILES | GI50 at 48 h [µM]
c1ccc(C(c2ccc(CCCN3CCCCC3)cc2)C23CC4CC(CC(C4)C2)C3)cc1 (centres undefined) | 3.27

Test system: DU-145
Assay: Growth inhibition of human DU145 cells after 48 hrs by SRB assay
Format: functional
Conditions: DU-145, 48 h
Outline: as §1

SMILES | GI50 [µM] | TGI [µM]
c1ccc(C(c2ccc(CCCN3CCCCC3)cc2)C23CC4CC(CC(C4)C2)C3)cc1 (centres undefined) | 5.18 | 8.17

Same assay, conditions: DU-145, 48 h, read-out: LC50 (the source's name)

SMILES | CC50 [µM]
c1ccc(C(c2ccc(CCCN3CCCCC3)cc2)C23CC4CC(CC(C4)C2)C3)cc1 (centres undefined) | 0.0112
